# Columns and labels:
# Pepsin A [1] = target: Pepsin A (Sus scrofa, UniProt P00791); experiment: Pepsin inhibition was measured using the synthetic heptapeptide substrate Phe-Gly-His-Phe-(N02)-Phe-Ala- Phe-OMe
# How it was run: (§1)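 Nitrophenylalanine-containing heptapeptide substrate hydrolysis by pepsin; run at five substrate and three inhibitor concentrations per analogue, with Ki calculated by a previously described method.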
# Renin (Sus scrofa) = experiment: Inhibition of renin was measured using hog kidney renin and the radiolabeled synthetic substrate, H-Ile-His-Pro-Phe-His-Leu-[14C]Leu-Val-Tyr-Ser-OH
# Pepsin A [2] = target: Pepsin A (Homo sapiens, UniProt P0DJD9); experiment: Pepsin inhibition using synthetic heptapeptide substrate Phe-Gly-His-Phe-(N02)-Phe-Ala- Phe-OMe; how it was run: as §1
# Sequence of Pepsin A (Homo sapiens, UniProt P0DJD9) (P0DJD9 whole entry): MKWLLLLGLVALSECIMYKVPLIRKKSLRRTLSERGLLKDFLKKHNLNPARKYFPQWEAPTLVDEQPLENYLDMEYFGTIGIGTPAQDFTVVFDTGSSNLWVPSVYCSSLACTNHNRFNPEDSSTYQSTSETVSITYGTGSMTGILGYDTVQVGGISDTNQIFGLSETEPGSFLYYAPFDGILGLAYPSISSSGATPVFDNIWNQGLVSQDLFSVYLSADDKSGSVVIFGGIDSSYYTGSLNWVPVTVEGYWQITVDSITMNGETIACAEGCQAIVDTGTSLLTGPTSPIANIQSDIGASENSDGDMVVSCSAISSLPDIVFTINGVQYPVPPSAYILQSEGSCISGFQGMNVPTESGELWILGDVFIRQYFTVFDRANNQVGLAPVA
# Sequence of Pepsin A (Sus scrofa, UniProt P00791) (P00791 whole entry): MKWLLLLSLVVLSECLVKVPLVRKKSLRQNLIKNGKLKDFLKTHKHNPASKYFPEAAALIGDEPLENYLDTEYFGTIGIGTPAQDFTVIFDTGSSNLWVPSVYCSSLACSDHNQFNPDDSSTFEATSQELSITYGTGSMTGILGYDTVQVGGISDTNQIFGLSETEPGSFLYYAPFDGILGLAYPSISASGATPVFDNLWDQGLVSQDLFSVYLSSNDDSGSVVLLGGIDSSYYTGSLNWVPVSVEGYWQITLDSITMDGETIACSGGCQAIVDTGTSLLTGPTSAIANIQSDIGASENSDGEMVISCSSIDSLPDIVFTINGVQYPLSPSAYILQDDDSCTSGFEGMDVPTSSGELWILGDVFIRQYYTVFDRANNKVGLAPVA
Ki (Pepsin A [1]) [nM],IC50 (Renin (Sus scrofa)) [nM],Ki (Pepsin A [2]) [nM],SMILES
0.9,–,–,CC(C)CCNC(=O)[C@H](C)NC(=O)C[C@H](O)NC(C(=O)[C@H](NC(=O)CC(C)C)C(C)C)c1ccccc1 (stereo partly drawn)
1.1,–,–,CC(C)CCNC(=O)[C@H](C)NC(=O)C[C@H](O)C(CC(C)C)NC(=O)[C@H](NC(=O)CC(C)C)C(C)C (stereo partly drawn)
~1000,> 330000,–,CC(C)CC(=O)N[C@@H](C(=O)N[C@@H](CC(C)C)C(O)CC(N)=O)C(C)C (stereo partly drawn)
–,–,3000,CC(C)CCNC(=O)[C@H](C)NC(=O)C[C@@H](O)C(CC(C)C)NC(=O)[C@H](NC(=O)CC(C)C)C(C)C (stereo partly drawn)
350,> 330000,–,CC(C)CCNC(=O)[C@@H](C)NC(=O)C[C@H](O)C(CC(C)C)NC(=O)CC(C)C (stereo partly drawn)
0.0457,–,–,CC(C)CC(=O)N[C@@H](C(=O)N[C@@H](C(=O)NC(CC(C)C)[C@@H](O)CC(=O)N[C@H](C)C(=O)NC(CC(C)C)[C@@H](O)CO)C(C)C)C(C)C (stereo partly drawn)

# Source: ChEMBL document CHEMBL1121520, “Synthesis of analogues of the carboxyl protease inhibitor pepstatin. Effects of structure on inhibition of pepsin and renin” (J Med Chem, 1980)
